Source: ChEMBL document CHEMBL5303300, “EUbOPEN Chemogenomics Library - Multiplex” (2023)
Values joined by “and” are separate entries in the source; they are usually repeats but may differ in a detail not shown here. Equal values may be shown once.

Test system: HEK-293T
Assay: Multiplex assay against HEK293T
Format: toxicity, cell-based
Details: human, number of replicates 2
Outline: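 On a CQ1 microscope at 37°C and 5% CO2, live cells were imaged after compound addition. They had been stained at seeding with Hoechst33342, BioTracker Green Microtubule Cytoskeleton Dye, MitoTracker Red and Annexin V Alexa Fluor 680. CellPathfinder machine-learning gating assigned cells to Hoechst high-intensity objects or normal cells, normal cells to healthy, pyknosed or fragmented nuclei, and pyknosed cells to mitotic or apoptotic. Tubulin, mitochondrial-mass and membrane-permeability phenotypes are per cents of healthy-nucleus cells.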

[1] = 12 h, 1 µM, compound concentration 1 uM
[2] = 12 h, 10 µM, compound concentration 10 uM
[3] = 24 h, 1 µM, compound concentration 1 uM
[4] = 24 h, 10 µM, compound concentration 10 uM
[5] = 48 h, 1 µM, compound concentration 1 uM
[6] = 48 h, 10 µM, compound concentration 10 uM

COc1ccccc1-c1cc(Nc2cccc(CS(N)(=O)=O)c2)ncn1
Population Apoptotic (%) [1]: 35% and 36% | Population Fragmented Nuclei (%) [1]: 4% and 2% | Population Healthy Nuclei (%) [1]: 85% | Population Hoechst High Intensity Objects (%) [1]: 6% and 7% | Population Membrane Permeable-Phenotype (%) [1]: 3% and 5% | Population Mitochondria Different-Phenotype (%) [1]: 15% and 14% | Population Mitotic Cells (%) [1]: 64% | Population Normal (%) [1]: 93% and 92% | Population Pyknosed Nuclei (%) [1]: 10% and 12% | Population Tubulin-Different-Phenotype (%) [1]: 56% and 48% | Total Cell Count [1]: 807 and 675 | Population Apoptotic (%) [2]: 32% and 34% | Population Fragmented Nuclei (%) [2]: 4% and 5% | Population Healthy Nuclei (%) [2]: 87% and 84% | Population Hoechst High Intensity Objects (%) [2]: 7% | Population Membrane Permeable-Phenotype (%) [2]: 3% | Population Mitochondria Different-Phenotype (%) [2]: 26% and 28% | Population Mitotic Cells (%) [2]: 67% and 65% | Population Normal (%) [2]: 92% | Population Pyknosed Nuclei (%) [2]: 8% and 10% | Population Tubulin-Different-Phenotype (%) [2]: 61% and 74% | Total Cell Count [2]: 665 and 582 | Population Apoptotic (%) [3]: 35% and 34% | Population Fragmented Nuclei (%) [3]: 5% and 4% | Population Healthy Nuclei (%) [3]: 86% and 88% | Population Hoechst High Intensity Objects (%) [3]: 6% and 8% | Population Membrane Permeable-Phenotype (%) [3]: 3% and 2% | Population Mitochondria Different-Phenotype (%) [3]: 4% and 5% | Population Mitotic Cells (%) [3]: 64% and 65% | Population Normal (%) [3]: 93% and 91% | Population Pyknosed Nuclei (%) [3]: 7% | Population Tubulin-Different-Phenotype (%) [3]: 36% | Total Cell Count [3]: 1151 and 990 | Population Apoptotic (%) [4]: 47% and 40% | Population Fragmented Nuclei (%) [4]: 2% and 1% | Population Healthy Nuclei (%) [4]: 90% | Population Hoechst High Intensity Objects (%) [4]: 4% and 5% | Population Membrane Permeable-Phenotype (%) [4]: 5% and 6% | Population Mitochondria Different-Phenotype (%) [4]: 20% and 19% | Population Mitotic Cells (%) [4]: 52% and 60% | Population Normal (%) [4]: 95% and 94% | Population Pyknosed Nuclei (%) [4]: 6% and 7% | Population Tubulin-Different-Phenotype (%) [4]: 69% and 75% | Total Cell Count [4]: 861 and 783 | Population Apoptotic (%) [5]: 11% and 13% | Population Fragmented Nuclei (%) [5]: 11% and 8% | Population Healthy Nuclei (%) [5]: 85% and 88% | Population Hoechst High Intensity Objects (%) [5]: 8% and 9% | Population Membrane Permeable-Phenotype (%) [5]: 5% and 3% | Population Mitochondria Different-Phenotype (%) [5]: 0% | Population Mitotic Cells (%) [5]: 88% and 86% | Population Normal (%) [5]: 91% and 90% | Population Pyknosed Nuclei (%) [5]: 3% | Population Tubulin-Different-Phenotype (%) [5]: 15% and 16% | Total Cell Count [5]: 2772 and 2160 | Population Apoptotic (%) [6]: 34% and 35% | Population Fragmented Nuclei (%) [6]: 8% and 5% | Population Healthy Nuclei (%) [6]: 86% and 90% | Population Hoechst High Intensity Objects (%) [6]: 6% | Population Membrane Permeable-Phenotype (%) [6]: 3% | Population Mitochondria Different-Phenotype (%) [6]: 7% and 8% | Population Mitotic Cells (%) [6]: 65% and 64% | Population Normal (%) [6]: 93% | Population Pyknosed Nuclei (%) [6]: 4% and 3% | Population Tubulin-Different-Phenotype (%) [6]: 51% and 50% | Total Cell Count [6]: 1254 and 1055

CNS(=O)(=O)c1ccc(N(C)C)c(Nc2ncnc3cc(OC)c(OC)cc23)c1
Population Apoptotic (%) [1]: 51% and 45% | Population Fragmented Nuclei (%) [1]: 3% and 2% | Population Healthy Nuclei (%) [1]: 81% and 83% | Population Hoechst High Intensity Objects (%) [1]: 5% and 8% | Population Membrane Permeable-Phenotype (%) [1]: 2% | Population Mitochondria Different-Phenotype (%) [1]: 17% and 12% | Population Mitotic Cells (%) [1]: 48% and 54% | Population Normal (%) [1]: 94% and 91% | Population Pyknosed Nuclei (%) [1]: 14% | Population Tubulin-Different-Phenotype (%) [1]: 37% and 34% | Total Cell Count [1]: 547 and 550 | Population Apoptotic (%) [2]: 47% and 54% | Population Fragmented Nuclei (%) [2]: 2% and 3% | Population Healthy Nuclei (%) [2]: 87% and 88% | Population Hoechst High Intensity Objects (%) [2]: 7% | Population Membrane Permeable-Phenotype (%) [2]: 2% and 1% | Population Mitochondria Different-Phenotype (%) [2]: 26% and 24% | Population Mitotic Cells (%) [2]: 52% and 45% | Population Normal (%) [2]: 92% | Population Pyknosed Nuclei (%) [2]: 9% and 8% | Population Tubulin-Different-Phenotype (%) [2]: 59% | Total Cell Count [2]: 607 | Population Apoptotic (%) [3]: 45% and 47% | Population Fragmented Nuclei (%) [3]: 5% and 7% | Population Healthy Nuclei (%) [3]: 86% and 84% | Population Hoechst High Intensity Objects (%) [3]: 7% and 6% | Population Membrane Permeable-Phenotype (%) [3]: 3% and 1% | Population Mitochondria Different-Phenotype (%) [3]: 4% | Population Mitotic Cells (%) [3]: 54% and 52% | Population Normal (%) [3]: 92% and 93% | Population Pyknosed Nuclei (%) [3]: 8% | Population Tubulin-Different-Phenotype (%) [3]: 13% and 17% | Total Cell Count [3]: 888 and 859 | Population Apoptotic (%) [4]: 53% and 62% | Population Fragmented Nuclei (%) [4]: 3% and 5% | Population Healthy Nuclei (%) [4]: 89% and 87% | Population Hoechst High Intensity Objects (%) [4]: 8% and 11% | Population Membrane Permeable-Phenotype (%) [4]: 1% | Population Mitochondria Different-Phenotype (%) [4]: 16% and 20% | Population Mitotic Cells (%) [4]: 46% and 37% | Population Normal (%) [4]: 91% and 88% | Population Pyknosed Nuclei (%) [4]: 7% | Population Tubulin-Different-Phenotype (%) [4]: 51% and 49% | Total Cell Count [4]: 699 and 675 | Population Apoptotic (%) [5]: 18% and 9% | Population Fragmented Nuclei (%) [5]: 13% and 11% | Population Healthy Nuclei (%) [5]: 83% and 85% | Population Hoechst High Intensity Objects (%) [5]: 7% and 8% | Population Membrane Permeable-Phenotype (%) [5]: 5% and 3% | Population Mitochondria Different-Phenotype (%) [5]: 0% | Population Mitotic Cells (%) [5]: 81% and 90% | Population Normal (%) [5]: 92% and 91% | Population Pyknosed Nuclei (%) [5]: 3% | Population Tubulin-Different-Phenotype (%) [5]: 5% | Total Cell Count [5]: 2132 and 1975 | Population Apoptotic (%) [6]: 20% and 37% | Population Fragmented Nuclei (%) [6]: 11% and 8% | Population Healthy Nuclei (%) [6]: 86% and 87% | Population Hoechst High Intensity Objects (%) [6]: 12% | Population Membrane Permeable-Phenotype (%) [6]: 3% and 2% | Population Mitochondria Different-Phenotype (%) [6]: 2% | Population Mitotic Cells (%) [6]: 80% and 62% | Population Normal (%) [6]: 87% | Population Pyknosed Nuclei (%) [6]: 2% and 4% | Population Tubulin-Different-Phenotype (%) [6]: 39% | Total Cell Count [6]: 1182 and 985
